Screens as filed in PubChem BioAssay.
An excerpt weighted towards active compounds, which were near 1.8% of everything screened.
M5 PAM: human M5 muscarinic receptor positive allosteric modulators, primary screen, CHO-K1 cells, Fluo-8 calcium fluorescence. CHO-K1 hM5, ACh EC20 PAM; 0% = ACh EC20, 100% = ACh EC100. hit rate 0.3% among 360,000. activation, % at 3 µM. Muscarinic acetylcholine receptor M5 (Homo sapiens), P08912;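 active = activation above the run cutoff, the mean activation of all test compounds plus 3 SD, cut at about 18% in these data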
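Replicates: One well per compound, no replicates | System: Human M5 receptor in CHO-K1 cells | Benchmarks: Low control EC20 acetylcholine (0%), high control EC100 acetylcholine (100%) | Probe or stimulus: Acetylcholine, EC20 level | Times: Fluo-8 loading 80 min at 37 °C plus 30 min room temperature | Signal: Intracellular calcium via Fluo-8 fluorescence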
M5 ag: human M5 muscarinic receptor agonists, primary screen, CHO-K1 cells, Fluo-8 calcium fluorescence | Muscarinic acetylcholine receptor M5 (Homo sapiens), P08912 | hit rate 0.19% among 360,000 | CHO-K1 hM5 cells; 0% DMSO wells, 100% maximal acetylcholine response | activation, % at 3 µM;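 active = activation above the run's mean over test compounds plus 3 SD, cut at about 23% in these data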;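 note: signal is peak over basal fluorescence ratio across the kinetic read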
CHRM4 PAM: human M4 muscarinic receptor positive allosteric modulators, primary screen, CHO-K1 cells, Fluo-8 calcium fluorescence | activation, % at 3 µM | hit rate 0.4% among 360,000 | CHO-K1 hM4/Gqi5, ACh EC20; 0% = ACh EC20, 100% = maximal ACh | AID 624126, 2012 | Muscarinic acetylcholine receptor M4 (Homo sapiens), P08173;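 active = activation above its plate's cutoff, the mean activation of sample wells plus 3 SD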
Target sequence (P08173 whole entry, looked up): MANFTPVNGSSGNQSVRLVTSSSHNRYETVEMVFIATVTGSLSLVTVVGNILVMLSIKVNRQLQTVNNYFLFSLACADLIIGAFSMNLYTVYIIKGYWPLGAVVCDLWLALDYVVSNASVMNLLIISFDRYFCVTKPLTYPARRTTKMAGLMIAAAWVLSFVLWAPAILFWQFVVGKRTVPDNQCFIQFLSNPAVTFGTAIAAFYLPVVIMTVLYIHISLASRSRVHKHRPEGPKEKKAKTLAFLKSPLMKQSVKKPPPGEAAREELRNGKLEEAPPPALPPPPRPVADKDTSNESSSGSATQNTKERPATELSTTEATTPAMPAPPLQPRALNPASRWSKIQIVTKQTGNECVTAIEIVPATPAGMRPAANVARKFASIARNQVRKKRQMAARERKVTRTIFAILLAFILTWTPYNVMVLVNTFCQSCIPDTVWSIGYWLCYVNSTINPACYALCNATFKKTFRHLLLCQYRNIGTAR
CHRM5 antagonist: human M5 muscarinic receptor antagonists, primary screen, CHO cells, Fluo-8 calcium fluorescence; hit rate 0.59% among 360,000; AID 624040, 2012; CHO-hM5 cells, ACh EC80; inhibition, % at 3 µM; Muscarinic acetylcholine receptor M5 (Homo sapiens), P08912;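 active = inhibition above a per-plate cutoff, the mean of that plate's test compounds plus 3 SD, cut at about 27% in these data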
M4 ag: human M4 muscarinic receptor agonists, primary screen, CHO-K1 cells, Fluo-8 calcium fluorescence; Muscarinic acetylcholine receptor M4 (Homo sapiens), P08173; CHO-K1 hM4/Gqi5; vehicle 0%, full acetylcholine response 100%; activation, % at 3 µM; hit rate 0.14% among 360,000; AID 624127, 2012;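 active = activation above the run mean over all test wells plus 3 SD, cut at about 32% in these data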;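 note: peak over basal fluorescence ratio per well then scaled between controls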
M4 antag: human M4 muscarinic receptor antagonists, primary screen, CHO cells, Fluo-8 calcium fluorescence. Muscarinic acetylcholine receptor M4 (Homo sapiens), P08173. CHO-hM4 cells, ACh EC80. inhibition, % at 3 µM. hit rate 0.73% among 360,000. AID 624125, 2012;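 active = inhibition above its plate's cutoff, the mean inhibition of sample wells plus 3 SD, cut at about 27% in these data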
Large screens that a line does not name were inactive.

CCOC(=O)N1CCC(N(CCN(C)C)C(=S)Nc2ccccc2OCC)CC1	M5 PAM 38
CC1=NOC(=O)/C1=C\c1ccc(-c2cc(Cl)ccc2Cl)o1	none
Cc1ccccc1C(=O)NC1CCN(CC(=O)Nc2c(C)cccc2C)CC1	M5 PAM 32, CHRM4 PAM 29
CCCc1nc2c3ccccc3ccn2c1Cc1cccc(F)c1	CHRM5 antagonist 47, M4 antag 57
COc1cccc(Oc2nc(-c3ccncc3)nc3ccccc23)c1	none
COc1nc(C)ccc1-c1noc(-c2ccco2)n1	none
COCCNC(=O)C1(C)Cc2c(-c3ccc4c(c3)OCO4)ccnc2O1 (configuration not stated)	none
COc1ccc(NC(=O)N2CCN(c3nc(-c4cccc(OC)c4)cs3)CC2)cc1	none
Nc1nnc(-c2cccc([N+](=O)[O-])c2)o1	none
O=c1[nH]cnc2c1C(c1ccccc1[N+](=O)[O-])c1c(nc[nH]c1=O)O2	M5 PAM 21
c1ccc2c(c1)COc1c3cc4c(cc3nn1-2)OCO4	CHRM4 PAM 20
Cc1cc(Cl)ccc1C(O)c1ncc(-c2ccc(Cl)cc2)[nH]1 (configuration not stated)	none
Cc1cc(N2CCC(C)CC2)nc(-c2ccccc2O)n1	none
CN(C)CCCNc1oc(/C=C/c2ccccc2)nc1C#N	M5 PAM 32.0
COc1cc(C=C2C(=O)C=CC2=O)ccc1O	M4 antag 31
COc1cc(/C=C/C(=O)/C=C(O)/C=C/c2ccc(O)c(OC)c2)ccc1O	M5 ag 39, CHRM5 antagonist 37, M4 ag 44, M4 antag 32
CC(C)(C)c1ccc(/C=N/NC(=S)NCc2ccccc2)cc1	CHRM4 PAM 25.2
COc1ccc(-c2c[n+](CC(=O)N3c4ccccc4Sc4ccccc43)c3n2CCC3)cc1	CHRM5 antagonist 40.8, M4 antag 52.8
CCC1CCCCN1S(=O)(=O)c1ccc(S(=O)(=O)N(Cc2cccs2)C2CC2)cc1 (configuration not stated)	M4 antag 45
COc1ccc(NC(=O)/C(=C\c2ccc(OS(=O)(=O)c3ccc(C)cc3)cc2)NC(=O)c2ccccc2)cc1	none
COc1ccc(Cc2nnc(NC(=O)c3cc(OC)c(OC)c(OC)c3)s2)cc1	none
COc1ccc(S(=O)(=O)Nc2ccc(S(=O)(=O)NCC3CCCO3)cc2)cc1 (configuration not stated)	none
COc1ccc(-c2c[n+](CC(=O)OC3CC(C)CCC3C(C)C)c3n2CCC3)cc1 (configuration not stated)	CHRM5 antagonist 65, M4 antag 34
CCCCCC(=O)Nc1cccc(C2=NOC3(C2)C[C@H](C(N)=O)N(C(=O)c2ccccc2)C3)c1 (some centres not stated)	M5 PAM 19
Cc1ccccc1NS(=O)(=O)c1ccc(NC(=O)c2ccco2)cc1	M5 PAM 28.1
COc1ccc(OC)c(S(=O)(=O)N2CCCCCC2)c1	none
CN(CC1CCOCC1)C(=O)CC1C(=O)NCCN1Cc1ccccc1F (configuration not stated)	none
CC(=O)Nc1ccc(S(=O)(=O)NNc2ccc([N+](=O)[O-])cc2)cc1	none
COC(=O)C(Cc1ccc(OC(=O)c2ccc(Cl)cc2)cc1)N1Cc2ccccc2C1=O (configuration not stated)	CHRM5 antagonist 30, M4 antag 28
O=C(CN1CCN(Cc2ccc3c(c2)OCO3)CC1)Nc1ccc2[nH]c(=O)[nH]c2c1	CHRM4 PAM 16
COc1cccc2c1C(=O)c1c(O)c3c(c(O)c1C2=O)C[C@@](O)(C(=O)CO)C[C@@H]3O[C@H]1C[C@H](N)[C@H](O)[C@H](C)O1	none
CS(=O)(=O)N(CC(=O)NC1CC2CCC1C2)c1cccc(C(F)(F)F)c1 (configuration not stated)	none
Cc1cccc(Nc2nc(-c3c(C)nc4ccccn34)cs2)c1	CHRM5 antagonist 35, M4 antag 31
Cc1c(C(c2ccccc2O)c2c(C)n(C)n(-c3ccccc3)c2=O)c(=O)n(-c2ccccc2)n1C	none
Cc1ccccc1C(OCCN(C(C)C)C(C)C)c1ccccc1 (configuration not stated)	CHRM5 antagonist 99, M4 antag 99
Cc1cc(C)n2nc(SCc3nnc(SCCCCl)o3)nc2n1	M4 antag 32
CC(C)OC(=O)c1sc2nc(-c3ccccc3)ccc2c1N	none
CCc1ccc(-c2nc(CN3CCC(C(=O)N4CCN(c5ccccc5)CC4)CC3)c(C)o2)cc1	M4 ag 41
C(=C\c1ccccc1)/CN1CCN(C(c2ccnc3ccccc23)c2nnnn2C2CCCC2)CC1 (configuration not stated)	CHRM5 antagonist 86, M4 antag 31
COc1cccc(OC)c1OCC(=O)Nc1ccc(S(=O)(=O)N2CCCC2)cc1	none
O=S1(=O)N[C@H](Cc2ccccc2)COc2cc(N3CC[C@H](O)C3)ccc21	none
COc1cc(CN2CCNC(=O)C2CC(=O)N(C)CCC2CCOCC2)cc(OC)c1 (configuration not stated)	none
CCN(CC(=O)NCc1ccc(F)cc1)C(=O)/C=C/c1ccco1	none
Cc1ccc(-n2nnnc2CNC(=O)c2ccc(Br)o2)cc1C	none
Nc1nc2nc(-c3ccccc3)cc(C(F)(F)F)c2s1	none
COc1cccc(CNCc2ccc(OC)c3ccccc23)c1OC	CHRM5 antagonist 30.6, M4 ag 37.1
O=C(CNC(=O)c1ccccc1F)N/N=C/c1cn[nH]c1-c1ccccc1	CHRM5 antagonist 28.9
O=C(CSc1ccc2nnc(CCNC(=O)c3ccccc3)n2n1)NCc1ccco1	CHRM5 antagonist 27.9
CCOC(=O)c1cc2c(c(-c3cccc(-c4cc5ccccc5o4)c3)n1)[C@@H](CCO)N(S(=O)C(C)(C)C)C2 (some centres not stated)	none
Cc1sc2ncnc(NCC(O)c3ccccc3)c2c1C (configuration not stated)	none
CC(C)N(C(=O)COC(=O)c1cc(Cl)cc(Cl)c1N)C(C)C	CHRM5 antagonist 27
COc1ccc(CC2(CO)CCN(CC3=Cc4cc(Cl)ccc4OC3)CC2)cc1	M4 antag 29
COC(=O)c1cc(Br)c(=O)n(-c2nccs2)c1	CHRM4 PAM 28.1
O=C(O)C1CCCN1S(=O)(=O)c1cccc(S(=O)(=O)N2CCCC2C(=O)O)c1 (configuration not stated)	M4 antag 32.3
CC1CCc2c(nc3nc[nH]n3c2=O)C1 (configuration not stated)	none
